From ChEMBL document CHEMBL4411261, “Down-Regulation of the Androgen Receptor by G-Quadruplex Ligands Sensitizes Castration-Resistant Prostate Cancer Cells to Enzalutamide” (J Med Chem, 2018)
Calls of active or inactive are those of the source. The rule behind the calls is not given here.

Columns and labels:
[1] = system: Quadruplex DNA; experiment: Stabilization of 5'-FAM/3'-TAMRA labelled AR1 G-quadruplex oligonucleotide (unknown origin) assessed as change in melting temperature t1/2 at 1 uM after 16 hrs in presence of 100 mM K+ by FRET assay; format: nucleic-acid assay
Procedure, shortened: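 FRET melting: FAM/TAMRA dual-labelled oligos (0.25 μM) folded in 10 mM lithium cacodylate pH 7.4 with 100 mM KCl (95 °C 5 min, cooled 4 h); ligand added at 1 μM final, 16 h room temperature. FAM emission followed 30−95 °C at 1 °C/min; curves normalized 0 to 1, T1/2 at 0.5 fraction.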

[2] = Binding affinity to 5'-Biotinylated-AGTGAGAGTGAGAGAGAGAGTGAGAGTGAGAGTGA ssDNA (unknown origin) by SPR analysis
Procedure, shortened: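 SPR on streptavidin chip; 5′-biotinylated oligo folded by heating 95 °C 5 min in 10 mM lithium cacodylate, 150 mM KCl, then immobilized at 30 nM to about 600 RU; empty reference cell. Compound 0.7−400 nM in HEPES-KCl (pH 7.4, 0.15 M KCl, 3 mM EDTA) at 40 °C, 40 μL/min, 260 s contact, 600 s dissociation; glycine pH 2.0 regeneration; steady-state affinity fit; at least two independent runs.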

[3] = system: Quadruplex DNA; experiment: Binding affinity to 5'-Biotinylated-AR1 G-quadruplex oligonucleotide (unknown origin) by SPR analysis relative to control; format: nucleic-acid assay
[4] = system: PNT1A; experiment: Cytotoxicity against human PNT1A cells assessed as reduction in cell viability after 48 hrs by MTS assay; format: cell-based
Procedure, shortened: (§1)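 Cells kept in RPMI-1640 with 10% fetal calf serum, 37 °C, 5% CO2. Seeded, after 24 h treated with 0.0001, 0.001, 0.01, 0.1, 1 and 10 μM compound (DMSO stocks freshly diluted in medium) for 48 h. MTS added 4 h, absorbance 490 nm; IC50 from curves of % viability inhibition versus DMSO-treated cells against log concentration.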

[5] = system: PC-3; experiment: Cytotoxicity against human PC3 cells assessed as reduction in cell viability after 48 hrs by MTS assay; format: functional, cell-based; settings: PC-3, 48 h; procedure, shortened: as §1
[6] = Drug uptake in human PC3 cells at 160 nM after 24 hrs by DAPI staining-based fluorescence microscopic analysis; format: ADME, cell-based; settings: pc-3, 24 h, 0.16 µM
[7] = Drug uptake in human 22Rv1 cells expressing full length androgen receptor H875Y point mutant at 160 nM after 24 hrs by DAPI staining-based fluorescence microscopic analysis; format: ADME, cell-based; settings: cwr22r, 0.16 µM
[8] = system: Quadruplex DNA; experiment: Stabilization of AR G-quadruplex oligonucleotide in human 22Rv1 cells assessed as reduction in AR-VS protein level at IC50 after 48 hrs by Western immunoblot assay; format: cell-based
[9] = system: Quadruplex DNA; experiment: Stabilization of AR G-quadruplex oligonucleotide in human 22Rv1 cells assessed as reduction in AR mRNA expression at IC50 after 6 to 72 hrs by RT-PCR analysis; format: cell-based; settings: TDE = time-dependent effect
Procedure, shortened: (§2)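 Transcripts quantified by TaqMan real-time PCR with RNaseP as normalizer; relative quantity versus untreated cells by the 2−ΔΔCt method. Panel genes measured with a 92-gene cancer-mechanism TaqMan array.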

[10] = Stabilization of AGTGAGAGTGAGAGAGAGAGTGAGAGTGAGAGTGA ssDNA (unknown origin) assessed as change in melting temperature at 16 uM after 16 hrs in presence of 100 mM K+ by CD spectra analysis
Procedure, shortened: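 CD: oligos at 4 μM final in 10 mM lithium cacodylate pH 7.4, 100 mM KCl, annealed 95 °C 5 min then 4 h room temperature; duplex from equimolar strands. Ligand 16 μM final, 16 h room temperature. Spectra 230−320 nm, 5 mm cell, two scans averaged at 20 °C, buffer-subtracted; melting from spectra 20−90 °C in 5 °C steps.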

[11] = system: Quadruplex DNA; experiment: Stabilization of AR1 template G-quadruplex DNA (unknown origin) assessed as inhibition of polymerase progression at G4 site by measuring reduction in full length amplified product using GGCAAAAAGCAGCTGCTTATATGCAG as primer at 12.5 to 200 nM after 30 mins in presence of 5'-end labeled [gamma32P]ATP by phosphorimaging based taq polymerase stop assay; format: nucleic-acid assay
Procedure, shortened: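 Primer 5′-labeled with [γ-32P]ATP by T4 polynucleotide kinase, 37 °C, 30 min. Labeled primer (72 nM final) annealed to template (36 nM final) in 10 mM lithium cacodylate pH 7.4, with or without 10 mM KCl, by heating at 95 °C for 5 min then slow cooling.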

[12] = system: Quadruplex DNA; experiment: Stabilization of AR G-quadruplex oligonucleotide in human 22Rv1 cells assessed as down-regulation of MAX mRNA expression at IC50 after 48 hrs by RT-PCR analysis; format: cell-based; procedure, shortened: as §2
[13] = system: Quadruplex DNA; experiment: Stabilization of AR G-quadruplex oligonucleotide in human DU145 cells assessed as down-regulation of ITGB3 mRNA expression at IC50 after 48 hrs by RT-PCR analysis; format: cell-based; procedure, shortened: as §2
[14] = system: Quadruplex DNA; experiment: Stabilization of AR G-quadruplex oligonucleotide in human DU145 cells assessed as up-regulation of WNT1 mRNA expression at IC50 after 48 hrs by RT-PCR analysis; format: cell-based; procedure, shortened: as §2
[15] = system: Quadruplex DNA; experiment: Stabilization of AR G-quadruplex oligonucleotide in human 22Rv1 cells assessed as reduction in cyclin D1 protein level at IC50 after 48 hrs by Western immunoblot assay; format: cell-based
[16] = system: CWR22R; experiment: Effect on JUN mRNA expression in human 22Rv1 cells at IC50 after 48 hrs by RT-PCR analysis; format: functional, cell-based; procedure, shortened: as §2
[17] = system: PC-3; experiment: Effect on c-MYC mRNA expression in human PC3 cells at IC50 after 48 hrs by RT-PCR analysis; format: functional, cell-based; procedure, shortened: as §2
[18] = system: DU-145; experiment: Effect on c-MYC mRNA expression in human DU145 cells at IC50 after 48 hrs by RT-PCR analysis; format: functional, cell-based; procedure, shortened: as §2
[19] = system: Quadruplex DNA; experiment: Stabilization of AR G-quadruplex oligonucleotide in human LNCAP cells assessed as reduction in PSA protein level by immunoblotting assay; format: cell-based
Procedure, shortened: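 Lysate proteins immunoblotted. Vinculin or β-actin used as loading control, peroxidase-linked secondary antibodies, ECL chemiluminescent detection, autoradiography, densitometric scan. Untreated cells received DMSO.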

[20] = system: Quadruplex DNA; experiment: Stabilization of AR G-quadruplex oligonucleotide in human 22Rv1 cells assessed as down-regulation of BCL2 mRNA expression at IC50 after 48 hrs by RT-PCR analysis; format: cell-based; procedure, shortened: as §2
[21] = system: Quadruplex DNA; experiment: Stabilization of AR G-quadruplex oligonucleotide in human PC3 cells assessed as down-regulation of BAX mRNA expression at IC50 after 48 hrs by RT-PCR analysis; format: cell-based
Procedure, shortened: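 PC-3 cells (RPMI-1640, 10% fetal calf serum) exposed at an equitoxic concentration. Expression of 92 cancer-mechanism genes measured on TaqMan Arrays. Change versus untreated cells computed by 2−ΔΔCt, with RNaseP as normalizer.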

[22] = system: PC-3; experiment: Synergistic cytotoxicity against human PC3 cells assessed as ED50 for Enzalutamide at 0.001 to 0.1 uM after 72 hrs by MTS assay; settings: PC-3, 72 h
[23] = system: PC-3; experiment: Synergistic cytotoxicity against human PC3 cells assessed as combination index for reduction in cell viability measured at ED50 Enzalutamide at 0.001 to 0.1 uM after 72 hrs by MTS assay based Chou and Talay's plot analysis

- ΔTm [1]: 20.5 °C
- Kd [2]: 196 nM
- RBA [3]: 100%
- Drug uptake [6]: Active
- Drug uptake [7]: Active
- ΔTm [10]: 4.7 °C
- inhibition [11]: Active
SMILES: CN(C)CCCn1c(=O)c2ccc3c(=O)n(CCCN(C)C)c(=O)c4c5[nH]c6ccccc6[nH]c5c(c1=O)c2c34.Cl.Cl
- IC50 [4]: 280 nM
- IC50 [5]: 180 nM
- Activity [8]: Active
- Activity [9]: Tde
- Activity [12]: Active
- Activity [13]: Active
- Activity [14]: Active
- Activity [15]: Active
- Activity [16]: inactive
- Activity [17]: inactive
- Activity [18]: inactive
- Activity [19]: Active
- Activity [20]: Active
- Activity [21]: Active
- EC50 [22]: 2180 nM
- CI [23]: >1
